Screening results as filed in PubChem.
Only some compounds are listed: those with a hit (about 2.4% of all), similar ones and a draw of the others.
VIM-2 inhibitor: blocks Pseudomonas aeruginosa VIM-2 metallo-beta-lactamase; 290,000 tested, 0.89% active; purified VIM-2, nitrocefin hydrolysis, epi-absorbance fluorescence; AID 1527; inhibition, % at 5.6 µM;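 active = inhibition above the mean of all tested compounds plus 3 SD, cutoff set per screening run, cut at about 7.5% in these data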;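 note: red hydrolysis product quenches plate fluorescence so inhibitors raise well fluorescence; 0% = enzyme with DMSO and 100% = DMSO without enzyme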
IMP-1 inhibitor: blocks Pseudomonas aeruginosa IMP-1 metallo-beta-lactamase | purified IMP-1, nitrocefin hydrolysis, epi-absorbance fluorescence | inhibition, % at 5.6 µM | 290,000 tested, 0.45% active | AID 1556;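 active = inhibition above the mean plus 3 SD of all compounds in the same screening run, cut at about 4.5% in these data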;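 note: 0% = IMP-1 with DMSO and 100% = DMSO wells lacking enzyme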
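assay system = purified recombinant IMP-1 metallo-beta-lactamase enzyme | schedule = 15 min preincubation plus 25 min reaction at 25 °C | signal = Epi-absorbance fluorescence, 480 nm excitation, 530 nm emission | read-out basis = percent inhibition from optical density relative to buffer-blank wells | controls = IMP-1 with DMSO as 0%, enzyme-free DMSO as 100%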
sPLA2-III inh: Inhibits HGIII-sPLA2 liposome hydrolysis, primary screen; 370,000 tested, 0.56% active; QFRET BODIPY PC-A2 liposome hydrolysis, fluorescence; AID 743126; inhibition, % at 12.2 µM; Q9NZ20;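 active = inhibition above mean plus 3 SD of compounds lying within the high and low control bounds, cut at about 19% in these data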;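 note: 0% = median of test compound wells and 100% = no enzyme DMSO wells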
Target sequence (Q9NZ20 whole entry, looked up): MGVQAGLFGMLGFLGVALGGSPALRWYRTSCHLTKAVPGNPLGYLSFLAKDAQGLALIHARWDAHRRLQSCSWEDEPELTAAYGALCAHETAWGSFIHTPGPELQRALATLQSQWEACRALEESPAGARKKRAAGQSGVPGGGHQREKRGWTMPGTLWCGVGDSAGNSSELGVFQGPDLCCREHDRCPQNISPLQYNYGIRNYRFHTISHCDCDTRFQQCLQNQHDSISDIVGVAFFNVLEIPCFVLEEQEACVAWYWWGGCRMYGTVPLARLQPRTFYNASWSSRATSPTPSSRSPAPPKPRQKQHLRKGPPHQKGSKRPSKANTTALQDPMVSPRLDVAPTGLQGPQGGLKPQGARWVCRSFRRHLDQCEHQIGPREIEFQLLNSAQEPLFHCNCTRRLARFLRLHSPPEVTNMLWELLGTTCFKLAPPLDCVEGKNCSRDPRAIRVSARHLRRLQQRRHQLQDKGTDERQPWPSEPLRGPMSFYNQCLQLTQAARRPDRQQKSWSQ
PfM18AAP inh-1: blocks P. falciparum M18 aspartyl aminopeptidase. recombinant PfM18AAP, H-Glu-NHMec fluorogenic cleavage. inhibition, % at 7.35 µM. 290,000 tested, 1.2% active. AID 1822;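 active = inhibition above the campaign mean inhibition over all tested compounds plus 3 SD, cut at about 28% in these data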;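 note: 0% = plate median of test compound wells and 100% = 2 mM ZnCl2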
PfM18AAP inh-2: PfM18AAP inhibition, confirmation; shares compounds with PfM18AAP inh-1; recombinant PfM18AAP, H-Glu-NHMec fluorogenic cleavage; inhibition, % at 7.35 µM; 2,400 tested, 28% active; AID 2170;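 active = mean inhibition over replicate wells above the hit cutoff set for the earlier primary screen, cut at about 29% in these data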;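 note: 0% = median of test compound wells and 100% = 2 mM ZnCl2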
CTSL1 confirm: Cathepsin L (human) inhibition, confirmation; inhibition, % at 5.96 µM; shares compounds with PfM18AAP inh-1; purified cathepsin L1, Z-Leu-Arg-MCA fluorescence; 2,400 tested, under 10 active;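 active = average inhibition across replicates above the hit cutoff set in the earlier primary screen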;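 note: 0% = median of test compound wells and 100% = Z-Phe-Ala-diazomethylketone 1 µM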
An asterisk follows results filed as active.

`Cc1cc(=O)[nH]c2c(N=Nc3ccc(O)cc3)c(N)nn12` gave VIM-2 inhibitor 2, IMP-1 inhibitor 6.4*, sPLA2-III inh -4, PfM18AAP inh-1 61*, PfM18AAP inh-2 62* and CTSL1 confirm 6.
Screening CCC[C@H]1[C@@H](NC(=O)c2cccc(C(F)(F)F)c2)CC[C@@]23CCCN2C(=O)CCC[C@@H]13 returned sPLA2-III inh 2.
For CCOC(=O)c1c(NC(C)=O)sc2c1CCC(C=O)=C2Sc1ccccc1 the results were VIM-2 inhibitor -2, IMP-1 inhibitor -2, sPLA2-III inh -12, PfM18AAP inh-1 40*, PfM18AAP inh-2 -21 and CTSL1 confirm 1.
Screening C=C1CCCC2OC(CC3=CC4/C(C)=C/CC(C)CC(/C=C(\C)C(O)C5CC(O)C(O)C(CCC(O)/C=C/C(C)=C/CCC6=NCCC(C3)C64C)O5)OC(=O)CC3OC(C(O)C1)C(O)C3O)CC(O)C2O (centres undefined) returned sPLA2-III inh -29.
O=C1C2C3C=CC(CC3)C2C(=O)N1/N=C/c1ccc(O)c(O)c1 (centres undefined) was read as VIM-2 inhibitor -1, IMP-1 inhibitor -2, sPLA2-III inh 11, PfM18AAP inh-1 54*, PfM18AAP inh-2 45* and CTSL1 confirm -1.
Screening O=C(c1ccccc1)N1CCN(c2ccc([N+](=O)[O-])c(NCc3cccnc3)c2)CC1 returned VIM-2 inhibitor -1, IMP-1 inhibitor -3, sPLA2-III inh -1, PfM18AAP inh-1 44*, PfM18AAP inh-2 -53 and CTSL1 confirm 1.
`Nc1nc(SCc2ccccc2[N+](=O)[O-])c2ncn(Cc3ccccc3)c2n1` gave sPLA2-III inh -12.
Screening Cc1ccsc1C(=O)NNC(=O)Nc1ccc(Cl)c(Cl)c1 returned VIM-2 inhibitor 0, IMP-1 inhibitor -3, sPLA2-III inh -2, PfM18AAP inh-1 41*, PfM18AAP inh-2 28 and CTSL1 confirm 0.
Screening O=C(CSc1ncn[nH]1)Nc1ccc(Cl)c(S(=O)(=O)N2CCOCC2)c1 returned VIM-2 inhibitor -1, IMP-1 inhibitor -2, sPLA2-III inh -15, PfM18AAP inh-1 57*, PfM18AAP inh-2 52* and CTSL1 confirm 0.
`CC(NC(=O)CNC(=O)c1sc2ccccc2c1Cl)c1cccnc1` (centres undefined) gave VIM-2 inhibitor 2, IMP-1 inhibitor 0, sPLA2-III inh -6 and PfM18AAP inh-1 -7.
For Cc1c(Cc2ccccc2)c(=O)oc2c(O)c(O)ccc12 the results were VIM-2 inhibitor -1, IMP-1 inhibitor -5, sPLA2-III inh -7, PfM18AAP inh-1 47*, PfM18AAP inh-2 23 and CTSL1 confirm 8.
`NNC(=S)Nc1cc(S(=O)(=O)N2CCOCC2)ccc1N1CCOCC1` gave VIM-2 inhibitor -2, IMP-1 inhibitor -4, sPLA2-III inh -4, PfM18AAP inh-1 40*, PfM18AAP inh-2 14 and CTSL1 confirm -8.
`COc1ccc(OC)c(S(=O)(=O)Nc2ccc(O)c(Sc3ncn[nH]3)c2)c1` gave VIM-2 inhibitor 0, IMP-1 inhibitor 2, PfM18AAP inh-1 64*, PfM18AAP inh-2 36* and CTSL1 confirm 0.
O=C(O)CN1C(=O)c2cccc3c(Br)ccc1c23 was read as VIM-2 inhibitor 0, IMP-1 inhibitor -2, sPLA2-III inh -2 and PfM18AAP inh-1 16.
Screening O=C(COC(=O)c1cc(=O)c2ccccc2o1)Nc1c(F)c(F)c(F)c(F)c1F returned sPLA2-III inh -2.
Screening Cc1ccc(C(=O)NC(=S)NNS(=O)(=O)c2ccc(C)cc2)cc1 returned VIM-2 inhibitor -6, IMP-1 inhibitor -3, sPLA2-III inh 1, PfM18AAP inh-1 40*, PfM18AAP inh-2 -30 and CTSL1 confirm 2.
`Cc1cc(C)nc(NC(=O)CSc2nc3ccccc3s2)n1` gave VIM-2 inhibitor -2, IMP-1 inhibitor -2, sPLA2-III inh -13 and PfM18AAP inh-1 -6.
CCCC1OC(c2cc3c(cc2Cl)OCO3)OCC1CC (centres undefined) was read as sPLA2-III inh 4.
For CN1CCc2c(sc3c2c(=O)n(-c2ccccc2)c2n[nH]c(=S)n32)C1 the results were VIM-2 inhibitor 1, IMP-1 inhibitor -3, sPLA2-III inh 0, PfM18AAP inh-1 38*, PfM18AAP inh-2 -22 and CTSL1 confirm 2.
COc1ccc(-n2nnc3c(SC(C(C)=O)C(=O)N(C)C)ncnc32)cc1 (centres undefined) was read as VIM-2 inhibitor -1, IMP-1 inhibitor -4, sPLA2-III inh 5, PfM18AAP inh-1 46*, PfM18AAP inh-2 2 and CTSL1 confirm -2.
`COC(=O)COc1ccc(-c2nn(C)c(=O)c3ccccc23)cc1` gave VIM-2 inhibitor 4, IMP-1 inhibitor -1, sPLA2-III inh 9 and PfM18AAP inh-1 1.
For CC(C)N1CCCCC(NC(=O)c2ccc(Cl)cc2Cl)C1=O (centres undefined) the results were sPLA2-III inh 11.
COc1ccc(C2=CC(=O)C=CC2=O)cc1 was read as VIM-2 inhibitor -1, IMP-1 inhibitor -2, PfM18AAP inh-1 56*, PfM18AAP inh-2 62* and CTSL1 confirm -3.
Screening NC(=O)c1ccccc1N/C=C/C(=O)c1ccc(F)cc1 returned VIM-2 inhibitor 1, IMP-1 inhibitor 1, sPLA2-III inh -2 and PfM18AAP inh-1 -8.
`Cc1ccc(NC(=S)N(CCN(C)C)Cc2cccs2)c(C)c1` gave VIM-2 inhibitor 0, IMP-1 inhibitor -3, sPLA2-III inh 6, PfM18AAP inh-1 36*, PfM18AAP inh-2 7 and CTSL1 confirm 1.
Oc1ccc(N2CCN(Cc3c(-c4ccccc4)nc4ccccn34)CC2)cc1 was read as VIM-2 inhibitor 0, IMP-1 inhibitor -3, sPLA2-III inh 7, PfM18AAP inh-1 34*, PfM18AAP inh-2 -28 and CTSL1 confirm -10.
`Cc1[nH]c2ccccc2c1C(=O)C(=O)N1CCN(c2cccc(Cl)c2)CC1` gave VIM-2 inhibitor -5, IMP-1 inhibitor -3, sPLA2-III inh -28 and PfM18AAP inh-1 7.
For CCN1C(C)=C(C)S/C1=C1\SC(=S)N(N)C1=O the results were VIM-2 inhibitor -2, IMP-1 inhibitor -5, sPLA2-III inh 2, PfM18AAP inh-1 76*, PfM18AAP inh-2 -20 and CTSL1 confirm 2.
O=c1/c(=C/c2cccc3ccccc23)sc2ncnn12 was read as VIM-2 inhibitor 0, IMP-1 inhibitor -2, sPLA2-III inh -6, PfM18AAP inh-1 44*, PfM18AAP inh-2 35* and CTSL1 confirm -5.
